Test results taken from ChEMBL document CHEMBL4393654, “Discovery and Early Clinical Development of an Inhibitor of 5-Lipoxygenase Activating Protein (AZD5718) for Treatment of Coronary Artery Disease” (J Med Chem, 2019).
Values after ≈ are worked out from the molar mass of the structure shown.

Legend:
[1] = biological target: T1, Aryl hydrocarbon receptor (Homo sapiens, UniProt P35869); experiment: Agonist activity at AhR in human HepG2 cells assessed as induction of CYP1A1 activity at 0.001 to 30 uM measured after 24 hrs by immunocytochemistry analysis; type: ADME, cell-based; conditions: hepg2, 24 h
T1 sequence (P35869 whole entry): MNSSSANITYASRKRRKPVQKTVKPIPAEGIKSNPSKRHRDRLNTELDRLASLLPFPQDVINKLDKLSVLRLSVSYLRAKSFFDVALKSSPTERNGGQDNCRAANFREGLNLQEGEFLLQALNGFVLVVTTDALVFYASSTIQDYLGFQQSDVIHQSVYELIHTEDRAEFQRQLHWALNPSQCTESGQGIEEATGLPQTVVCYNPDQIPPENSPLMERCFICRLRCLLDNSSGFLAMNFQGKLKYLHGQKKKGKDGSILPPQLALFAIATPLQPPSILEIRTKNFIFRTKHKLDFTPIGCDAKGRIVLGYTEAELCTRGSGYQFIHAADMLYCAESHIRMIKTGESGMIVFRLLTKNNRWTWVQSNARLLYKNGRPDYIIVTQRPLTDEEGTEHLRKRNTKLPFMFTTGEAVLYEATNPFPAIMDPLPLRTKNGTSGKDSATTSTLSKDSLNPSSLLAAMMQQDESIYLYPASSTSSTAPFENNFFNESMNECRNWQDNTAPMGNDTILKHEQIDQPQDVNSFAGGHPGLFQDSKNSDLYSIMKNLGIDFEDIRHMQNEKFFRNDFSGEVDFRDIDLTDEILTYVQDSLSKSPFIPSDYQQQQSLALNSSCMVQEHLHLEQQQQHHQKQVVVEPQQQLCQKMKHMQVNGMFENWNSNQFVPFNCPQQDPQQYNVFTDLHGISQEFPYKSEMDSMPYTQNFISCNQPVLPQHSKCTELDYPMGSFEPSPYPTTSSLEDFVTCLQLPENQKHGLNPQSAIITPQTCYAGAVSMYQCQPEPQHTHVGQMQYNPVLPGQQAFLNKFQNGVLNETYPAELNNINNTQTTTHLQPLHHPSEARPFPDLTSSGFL

[2] = Octanol-phosphate buffer partition co-efficient, log D of the compound at pH 7.4 after 2 hrs by LC-MS/MS-based shake flask method; type: physicochemical
Method in brief: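 Distribution between octanol and water at pH 7.4.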

[3] = Passive apparent permeability across apical to basolateral side in human Caco2 cells at pH 6.5; type: ADME, cell-based; conditions: Caco-2, pH 6.5
Method in brief: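 Passive permeability across Caco-2 monolayers, measured in the A to B direction at pH 6.5.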

[4] = Mutagenicity in Salmonella typhimurium TA100 in presence of rat S9 fraction by Ames test; type: toxicity, subcellular; conditions: salmonella enterica subsp. enterica serovar typhimurium
Method in brief: (§1)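 Ames bacterial mutagenicity test in S. typhimurium TA98 and TA100. Run with and without metabolic activation by rat S9 fraction.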

[5] = Protein binding in human plasma assessed as unbound fraction by equilibrium dialysis method; type: ADME, cell-free
[6] = Intrinsic clearance in rat hepatocytes assessed per million cells at 1 uM measured after 2 to 60 mins by LC-MS/MS analysis; type: ADME, cell-based, Hepatocyte; conditions: read-out: CLH
Method in brief: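 Rat hepatocyte incubation of the compound; intrinsic clearance measured after incubation.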

[7] = Cardiotoxicity in anesthetized Beagle dog assessed as effect on heart rate administered for 2 days as 45 mins iv infusion followed by compound washout and subsequent adrenaline dosing for 2 days as 10 mins iv infusion; type: toxicity, organism-based, Canis lupus familiaris; conditions: in vivo
[8] = Cardiotoxicity in anesthetized Beagle dog assessed as effect on cardiac contractility administered for 2 days as 45 mins iv infusion followed by compound washout and subsequent adrenaline dosing for 2 days as 10 mins iv infusion; type: toxicity, organism-based, Canis lupus familiaris; conditions: in vivo
[9] = biological target: T2, A-type potassium channel modulatory protein KCNIP2 (Homo sapiens, UniProt Q9NS61); experiment: Inhibition of human KChip2.2 by Ion-work electrophysiology assay
T2 sequence (Q9NS61 whole entry): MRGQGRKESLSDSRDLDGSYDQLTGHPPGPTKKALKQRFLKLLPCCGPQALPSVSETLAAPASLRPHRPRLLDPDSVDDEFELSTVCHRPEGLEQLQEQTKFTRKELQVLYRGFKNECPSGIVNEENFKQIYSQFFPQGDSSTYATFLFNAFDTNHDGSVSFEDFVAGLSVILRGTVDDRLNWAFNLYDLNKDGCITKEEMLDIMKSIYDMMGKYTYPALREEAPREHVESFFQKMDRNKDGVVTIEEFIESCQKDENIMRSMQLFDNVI

[10] = Mutagenicity in Salmonella typhimurium TA100 in absence of rat S9 fraction by Ames test; type: toxicity; conditions: salmonella enterica subsp. enterica serovar typhimurium; method in brief: as §1
[11] = biological target: Voltage-gated inwardly rectifying potassium channel KCNH2 (Homo sapiens, UniProt Q12809); experiment: Inhibition of human ERG by Ion-work assay
Voltage-gated inwardly rectifying potassium channel KCNH2, sequence (Q12809 whole entry): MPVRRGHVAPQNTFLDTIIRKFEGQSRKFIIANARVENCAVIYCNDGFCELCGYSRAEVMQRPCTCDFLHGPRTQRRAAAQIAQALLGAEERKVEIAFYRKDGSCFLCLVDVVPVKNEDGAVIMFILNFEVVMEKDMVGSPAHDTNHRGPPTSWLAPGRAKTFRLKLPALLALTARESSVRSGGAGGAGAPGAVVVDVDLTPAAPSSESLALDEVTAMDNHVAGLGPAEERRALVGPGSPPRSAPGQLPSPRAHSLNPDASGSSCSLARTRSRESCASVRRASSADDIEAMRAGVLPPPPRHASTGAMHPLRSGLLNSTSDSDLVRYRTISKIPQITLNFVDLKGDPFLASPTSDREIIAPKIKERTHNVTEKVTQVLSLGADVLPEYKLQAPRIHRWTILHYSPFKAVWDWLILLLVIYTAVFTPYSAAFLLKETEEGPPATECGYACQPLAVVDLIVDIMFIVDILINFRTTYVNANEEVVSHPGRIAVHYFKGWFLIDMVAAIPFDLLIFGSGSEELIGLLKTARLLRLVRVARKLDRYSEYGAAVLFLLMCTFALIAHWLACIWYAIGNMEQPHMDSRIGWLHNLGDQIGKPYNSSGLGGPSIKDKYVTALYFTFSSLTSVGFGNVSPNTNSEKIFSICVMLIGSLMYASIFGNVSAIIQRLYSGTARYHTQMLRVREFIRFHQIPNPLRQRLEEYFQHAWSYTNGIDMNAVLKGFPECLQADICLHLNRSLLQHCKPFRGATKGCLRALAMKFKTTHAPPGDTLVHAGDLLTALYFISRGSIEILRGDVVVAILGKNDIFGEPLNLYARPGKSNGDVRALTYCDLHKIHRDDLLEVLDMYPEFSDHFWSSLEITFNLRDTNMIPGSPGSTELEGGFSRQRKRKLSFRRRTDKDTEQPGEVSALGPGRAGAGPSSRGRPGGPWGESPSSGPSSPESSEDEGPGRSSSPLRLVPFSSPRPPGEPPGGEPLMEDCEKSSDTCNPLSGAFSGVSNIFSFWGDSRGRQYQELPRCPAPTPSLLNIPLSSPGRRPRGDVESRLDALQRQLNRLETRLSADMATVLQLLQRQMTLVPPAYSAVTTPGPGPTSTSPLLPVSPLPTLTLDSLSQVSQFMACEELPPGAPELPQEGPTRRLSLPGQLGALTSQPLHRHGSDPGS

[12] = biological target: T3, A-type voltage-gated potassium channel KCND3 (Homo sapiens, UniProt Q9UK17); experiment: Inhibition of human Kv4.3 by Ion-work electrophysiology assay
T3 sequence (Q9UK17 whole entry): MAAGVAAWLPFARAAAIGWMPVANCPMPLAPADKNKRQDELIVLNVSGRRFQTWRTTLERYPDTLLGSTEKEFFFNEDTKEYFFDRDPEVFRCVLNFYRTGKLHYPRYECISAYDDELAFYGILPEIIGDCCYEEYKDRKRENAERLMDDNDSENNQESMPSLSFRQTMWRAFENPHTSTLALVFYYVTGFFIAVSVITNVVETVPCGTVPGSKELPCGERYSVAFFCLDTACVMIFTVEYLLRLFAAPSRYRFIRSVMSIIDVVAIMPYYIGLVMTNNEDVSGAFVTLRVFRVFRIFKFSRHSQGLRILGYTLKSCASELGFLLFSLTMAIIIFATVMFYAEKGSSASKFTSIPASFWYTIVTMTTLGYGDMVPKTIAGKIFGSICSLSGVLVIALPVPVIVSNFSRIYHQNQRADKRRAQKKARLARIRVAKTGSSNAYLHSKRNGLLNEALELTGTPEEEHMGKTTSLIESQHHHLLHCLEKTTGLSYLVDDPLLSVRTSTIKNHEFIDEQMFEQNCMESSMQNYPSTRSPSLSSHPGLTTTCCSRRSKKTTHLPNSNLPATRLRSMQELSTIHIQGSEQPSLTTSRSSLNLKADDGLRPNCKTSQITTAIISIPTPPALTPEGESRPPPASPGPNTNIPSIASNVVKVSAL

[13] = Mutagenicity in Salmonella typhimurium TA98 in presence of rat S9 fraction by Ames test; type: toxicity, subcellular; conditions: salmonella enterica subsp. enterica serovar typhimurium; method in brief: as §1
[14] = biological target: Cytochrome P450 2C19 (Homo sapiens, UniProt P33261); experiment: Inhibition of recombinant human CYP2C19 expressed in Escherichia coli using CEC as substrate by fluorescence assay; type: ADME
Cytochrome P450 2C19, sequence (P33261 whole entry): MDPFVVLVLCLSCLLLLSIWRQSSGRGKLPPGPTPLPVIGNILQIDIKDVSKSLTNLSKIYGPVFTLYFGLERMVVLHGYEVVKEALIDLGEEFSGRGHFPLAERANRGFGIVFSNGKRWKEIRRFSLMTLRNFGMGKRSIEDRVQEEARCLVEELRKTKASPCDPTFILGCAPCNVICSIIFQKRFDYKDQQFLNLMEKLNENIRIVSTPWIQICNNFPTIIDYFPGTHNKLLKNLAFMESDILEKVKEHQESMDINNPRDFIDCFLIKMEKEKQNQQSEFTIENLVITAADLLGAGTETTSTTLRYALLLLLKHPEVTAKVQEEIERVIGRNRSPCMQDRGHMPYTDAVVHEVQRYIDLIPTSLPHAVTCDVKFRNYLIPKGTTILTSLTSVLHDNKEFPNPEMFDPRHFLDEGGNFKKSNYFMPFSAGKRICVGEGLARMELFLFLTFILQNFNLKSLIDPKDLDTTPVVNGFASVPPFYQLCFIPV

[15] = biological target: Potassium voltage-gated channel subfamily E member 1 (Homo sapiens, UniProt P15382); experiment: Inhibition of human KCNE1 by Ion-work electrophysiology assay
[16] = Inhibition of phospholipidosis in rat H42EC3 cells assessed as reduction in NBD-PE accumulation by SYTOX orange staining-based high content imaging analysis; type: cell-based
[17] = Aqueous solubility of the compound in pH 7.4 phosphate buffer measured after 24 hrs by LC-MS/MS-based shake flask method; type: physicochemical
[18] = biological target: Cytochrome P450 2D6 (Homo sapiens, UniProt P10635); experiment: Inhibition of recombinant human CYP2D6 expressed in Escherichia coli using MAMC as substrate by fluorescence assay; type: ADME
Cytochrome P450 2D6, sequence (P10635 whole entry): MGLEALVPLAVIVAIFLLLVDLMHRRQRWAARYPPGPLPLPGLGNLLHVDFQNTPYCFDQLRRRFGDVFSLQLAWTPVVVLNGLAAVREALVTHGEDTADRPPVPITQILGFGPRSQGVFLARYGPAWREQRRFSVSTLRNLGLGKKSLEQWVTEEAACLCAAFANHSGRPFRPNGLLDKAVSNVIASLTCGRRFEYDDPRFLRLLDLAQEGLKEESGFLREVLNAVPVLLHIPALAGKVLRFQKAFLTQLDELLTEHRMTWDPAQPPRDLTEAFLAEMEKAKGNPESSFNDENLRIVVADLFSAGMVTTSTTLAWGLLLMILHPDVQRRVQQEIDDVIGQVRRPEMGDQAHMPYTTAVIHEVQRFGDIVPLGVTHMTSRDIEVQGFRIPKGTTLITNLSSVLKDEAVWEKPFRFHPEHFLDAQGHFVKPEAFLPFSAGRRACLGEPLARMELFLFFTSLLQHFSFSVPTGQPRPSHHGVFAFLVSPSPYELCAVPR

Activity [1] | logD at 2 h [2] | Papp A→B [3] [×10⁻⁶ cm/s] | fraction unbound [5] | hepatocyte CLint at 1 µM [6] [µL/min/1e6 cells] | IC50 [9] [µM] | IC50 [12] [µM] | IC50 [14] [µM] | IC50 [15] [µM] | solubility thermodynamic at 24 h [17] [µM] | IC50 [18] [µM] | SMILES | Activity [4] | Activity [7] | Activity [8] | Activity [10] | IC50 [11] [µM] | Activity [13] | inhibition (INH) [16]
Not Active | 3.4 | 9 | 0.031 | 9.7 | > 33 | > 33 | > 20 | > 33 | 79.7 (≈ 37.5 µg/mL) | > 20 | Cc1cc(-c2ccc(C(=O)[C@@H]3CCCC[C@H]3C(=O)Nc3cnn(C)c3S(N)(=O)=O)cc2)[nH]n1 | Non-Toxic | Non-Toxic | Non-Toxic | Non-Toxic | > 33 | Non-Toxic | Non-Toxic
Not Active | 2.9 | 3.7 | 0.053 | 13.8 | > 33 | > 33 | > 20 | > 33 | 104 (≈ 46.4 µg/mL) | > 20 | Cc1cc(-c2ccc(C(=O)[C@@H]3CCCC[C@H]3C(=O)Nc3cnn4c3C(=O)NCC4)cc2)[nH]n1 | Non-Toxic | Non-Toxic | Non-Toxic | Non-Toxic | > 33 | Non-Toxic | Non-Toxic
Not Active | 3.3 | 14.7 | 0.006 | 19.5 | > 33 | > 33 | > 20 | > 33 | 208 (≈ 105 µg/mL) | > 20 | Cc1cc(-c2ccc(C(=O)[C@@H]3CCCC[C@H]3C(=O)Nc3cnn(C)c3C(=O)NOC(C)(C)C)cc2)[nH]n1 | Non-Toxic | Toxic | Toxic | Non-Toxic | > 33 | Non-Toxic | Non-Toxic
